Assay results taken from paper PMC5736852 (British Journal of Clinical Pharmacology, 2017).
Like-named read-outs stand apart in the source and are kept apart here. Marks after values point to notes of the source that are not given here.

Tests used:
[1] = cited from earlier work
[2] = Western patients, cited from earlier work
[3] = Exposure–safety logistic regression; format: in vivo, human
Procedure, shortened: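 Cancer patients (Western and Japan/East Asia) took oral test compound for 7 days in 21-day cycles, fasting from 2 h before to 1 h after dosing. Plasma levels were measured by LC/MS/MS. Per-patient time-averaged AUC per day covered dosing start to onset of worst-grade toxicity, from actual doses and individual CL/F from a two-compartment population PK model. Incidence (n = 591/593/594) was regressed logistically on log-transformed AUC.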

[4] = Global population pharmacokinetic analysis of alisertib in cancer patients; format: in vivo, human; details: for half-life: human, plasma, oral
[5] = East Asian patients, b.i.d. dosing
[6] = 30 mg b.i.d., patients in East Asia
[7] = 50 mg b.i.d., patients in East Asia
[8] = 50 mg b.i.d., patients in the West

COc1cc(Nc2ncc3c(n2)-c2ccc(Cl)cc2C(c2c(F)cccc2OC)=NC3)ccc1C(=O)O [alisertib]
patients who discontinued alisertib owing to treatment-emergent AEs ([1]; East Asian patients, 30 mg b.i.d., two of 30 patients): 6.7%
half-life [1, 5]: 15 to 17 h
median Tmax [1, 5]: 2 to 3 h
maximum tolerated dose (MTD) ([1]; East Asian patients, b.i.d. for 7 days in 21-day cycles): 30 mg
higher geometric mean steady-state systemic exposure in East Asian patients ([1]; East Asian vs Western patients): approximately 70%
mean CL/F in East Asian patients lower than in Western patients ([1]; East Asian vs Western patients): approximately 40%
maximum tolerated dose (MTD) ([2]; b.i.d. for 7 days in a 21-day cycle): 50 mg
median Tmax ([2]; postdose): 2 to 3 h
mean steady-state half-life following multiple dosing [2]: 19 to 23 h
estimated population mean time-averaged AUC [3, 6]: 14.23 μM*h day^–1
estimated probability of grade ≥2 diarrhoea [3, 6]: 12%
estimated probability of grade ≥2 stomatitis [3, 6]: 6.5%
estimated probability of grade ≥3 neutropenia [3, 6]: 37%
estimated population mean time-averaged AUC [3, 7]: 23.72 μM*h day^–1
estimated probability of grade ≥2 diarrhoea [3, 7]: 17%
estimated probability of grade ≥2 stomatitis [3, 7]: 13%
predicted probability of grade ≥3 neutropenia [3, 7]: 46%
estimated population mean time-averaged AUC [3, 8]: 15.63 μM*h day^–1
estimated probability of grade ≥2 diarrhoea [3, 8]: 13%
estimated probability of grade ≥2 stomatitis [3, 8]: 7%
predicted probability of grade ≥3 neutropenia [3, 8]: 39%
GM (CV) dose-normalized alisertib AUC(0–τ) ([4]; Asian patients in Asia, n = 59): 797 (45%) nM.h
GM (CV) dose-normalized alisertib AUC(0–τ) ([4]; Asian patients in the West, n = 8): 475 (43%) nM.h
geometric mean (%CV) dose-normalized alisertib AUC0–τ,ss ([4]; Region East, All (Japanese, Korean, Chinese), n = 59): 797 (45) nM.h mg^–1
geometric mean (%CV) dose-normalized alisertib AUC0–τ,ss ([4]; Region East, Chinese, n = 22): 752 (48) nM.h mg^–1
geometric mean (%CV) dose-normalized alisertib AUC0–τ,ss ([4]; Region East, Japanese, n = 23): 799 (34) nM.h mg^–1
geometric mean (%CV) dose-normalized alisertib AUC0–τ,ss ([4]; Region East, Korean, n = 13): 885 (53) nM.h mg^–1
geometric mean (%CV) dose-normalized alisertib AUC0–τ,ss ([4]; Region West, All non-Asian races, n = 604): 482 (43) nM.h mg^–1
geometric mean (%CV) dose-normalized alisertib AUC0–τ,ss ([4]; Region West, All, n = 612): 482 (43) nM.h mg^–1
geometric mean (%CV) dose-normalized alisertib AUC0–τ,ss ([4]; Region West, Asian, n = 8): 475 (43) nM.h mg^–1
geometric mean (%CV) dose-normalized alisertib AUC0–τ,ss ([4]; Region West, Black, n = 33): 462 (57) nM.h mg^–1
geometric mean (%CV) dose-normalized alisertib AUC0–τ,ss ([4]; Region West, White, n = 556): 482 (43) nM.h mg^–1
BSAV1, effect of BSA on V1/F, pop value ([4]; final model): 0.899
CL/F, V1/F, V2/F and Q/F lower in the East Asian region ([4]; final model): 34.1%
KTR, transit compartment rate constant, pop value ([4]; final model): 4.17 1 h^–1
V1/F, apparent central volume, pop value ([4]; final model): 54.3 L
V2/F, apparent peripheral volume, pop value ([4]; final model): 28.7 L
net mean transit time for oral absorption ([4]; final model): 0.96 h
CL/F, apparent clearance, pop value ([4]; final model (analysis data set n = 422)): 4.11 l h^–1
higher bioavailability (F) in East Asian region compared with Western patients ([4]; final model, covariate effect of region on F): 52%
RGNF, effect of region, pop value ([4]; final model, affected parameters multiplied by (1–0.341) for East Asian region): −0.341 ^a
half-life ([4]; population alpha half-life, final model): 1.71 h
half-life ([4]; population beta half-life, final model): 15.1 h
GM (CV) dose-normalized alisertib AUC(0–τ) ([4]; non-Asian patients in the West, n = 604): 482 (43%) nM.h
